Values after ≈ are worked out from the molar mass of the structure shown. Active and inactive are the calls of the source. The rule behind the calls is not given here.
Experiments:
[1] = Solubility of the compound at pH 7.4; assay type: physicochemical; conditions: buffer
[2] = tested on: Quadruplex DNA; experiment: Stabilization of G4-quadruplex PEPu24T DNA (unknown origin) assessed as inhibition of Taq DNA polymerase activity by measuring full length DNA product at 0.24 uM pretreated for 10 mins followed by incubation with dNTPs for 15 mins by PAGE analysis; assay type: nucleic-acid assay; set-up: scale not given: the % may be the effect or the level left; conditions: time 25.0 min
How it was run: (§1)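 Template made by annealing TET-labelled 25 nt primer (1 μM final) to PEPu24T (1.25 μM final) in 100 mM KCl. Reaction: 40 nM template, Taq buffer pH 8.8 with 50 mM KCl, 25 mM MgCl2, 0.05 U Taq. Compound preincubated on ice 10 min; dNTPs (100 μM) added, 37 °C 15 min. Denaturing 12% urea/formamide PAGE; full-length product expressed as % of no-compound sample; SD of ≥2 independent experiments.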

[3] = Stabilization of double stranded PEPu24T mut DNA (unknown origin) assessed as inhibition of Taq DNA polymerase activity by measuring reduction in full length DNA product at 6 uM pretreated for 10 mins followed by incubation with dNTPs for 15 mins by PAGE analysis; conditions: time 25.0 min
How it was run: (§2)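 Non-G4 control template: TET-labelled 25 nt primer (1 μM final) annealed to mutated PEPu24T mut (1.25 μM final) in 100 mM KCl. 40 nM template, Taq buffer pH 8.8, 25 mM MgCl2, 0.05 U Taq. Compound on ice 10 min, then 100 μM dNTPs at 37 °C 15 min. Denaturing PAGE; full-length product as % of no-compound sample.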

[4] = tested on: Quadruplex DNA; experiment: Stabilization of 5'-FAM and 3'-TAMRA labelled c-Myc G4-quadruplex Pu24T DNA (unknown origin) assessed as increase in thermal stability of DNA structure at 5 to 40 equiv. by FRET melting assay; conditions: dose 5-40 equiv
[5] = tested on: Quadruplex DNA; experiment: Stabilization of fluorescently labelled c-Myc G4-quadruplex Pu22 DNA (unknown origin) assessed as increase in thermal stability of DNA structure at 40 equiv. by FRET melting assay; assay type: nucleic-acid assay
How it was run: (§3)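 Pu22 (FAM/TAMRA, 0.2 μM), folded in 10 mM lithium cacodylate pH 7.4, 2 mM KCl, 98 mM LiCl. Ligand at 5, 10, 25 or 40 equivalents. Heated 10–95 °C; donor emission at 516 nm (excitation 492 nm) normalized. Tm taken at 0.5 normalized emission; ΔTm is Tm with ligand minus Tm without ligand. Duplicate wells.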

[6] = tested on: Quadruplex DNA; experiment: Stabilization of fluorescently labelled c-Myc G4-quadruplex Pu22 DNA (unknown origin) assessed as increase in thermal stability of DNA structure at 5 to 40 equiv. by FRET melting assay; assay type: nucleic-acid assay; conditions: dose 5-40 equiv; how it was run: as §3
[7] = tested on: Quadruplex DNA; experiment: Stabilization of G4-quadruplex PEPu24T DNA (unknown origin) assessed as inhibition of Taq DNA polymerase activity by measuring reduction in full length DNA product at 0.048 to 6 uM pretreated for 10 mins followed by incubation with dNTPs for 15 mins by PAGE analysis; assay type: nucleic-acid assay; conditions: dose 0.048-6 µM, time 25.0 min; how it was run: as §1
[8] = tested on: Quadruplex DNA; experiment: Binding affinity to c-Myc G4-quadruplex Pu22 DNA (unknown origin) assessed as change in entropy by isothermal titration calorimetry; assay type: nucleic-acid assay
How it was run: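 Reverse titration: cell holds 20 μM ligand, syringe 120 μM prefolded G4 DNA, 20 injections in 10 mM potassium phosphate, 100 mM KCl, pH 7.4, at 19 °C. First injection 0.5 μL, then 2 μL, 120 s spacing, 1000 rpm, high-feedback mode. Data fitted to one-site binding model.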

[9] = tested on: Quadruplex DNA; experiment: Stabilization of G4-quadruplex PEPu24T DNA (unknown origin) assessed as inhibition of Taq DNA polymerase activity by measuring reduction in full length DNA product at 0.048 uM pretreated for 10 mins followed by incubation with dNTPs for 15 mins by PAGE analysis; assay type: nucleic-acid assay; conditions: time 25.0 min; how it was run: as §1
[10] = tested on: Quadruplex DNA; experiment: Stabilization of G4-quadruplex PEPu24T DNA (unknown origin) assessed as inhibition of Taq DNA polymerase activity by measuring reduction in full length DNA product at 0.24 uM pretreated for 10 mins followed by incubation with dNTPs for 15 mins by PAGE analysis; assay type: nucleic-acid assay; conditions: time 25.0 min; how it was run: as §1
[11] = Stabilization of double stranded PEPu24T mut DNA (unknown origin) assessed as inhibition of Taq DNA polymerase activity by measuring reduction in full length DNA product at >4 uM pretreated for 10 mins followed by incubation with dNTPs for 15 mins by PAGE analysis; conditions: time 25.0 min; how it was run: as §2
[12] = tested on: Quadruplex DNA; experiment: Binding affinity to c-Myc G4-quadruplex Pu22 DNA (unknown origin) at 0.7 equivalent by NMR titration analysis; assay type: nucleic-acid assay; conditions: dose 0.7 equiv
How it was run: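 Pu22 folded at 100 μM in 10 mM potassium phosphate pH 7.4, 35 mM KCl (95 °C 10 min, cooled overnight). 10% D2O added, giving 90 μM DNA. Compound added stepwise in increasing equivalents. 1D 1H spectra with excitation sculpting, 256 scans, 298 K, 850 MHz.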

[13] = tested on: Quadruplex DNA; experiment: Stabilization of fluorescently labelled G4-quadruplex c-KIT2 DNA (unknown origin) assessed as increase in thermal stability of DNA structure at 2 uM by FRET melting assay; assay type: nucleic-acid assay
How it was run: (§4)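 0.2 μM FAM/TAMRA dual-labelled oligonucleotide, prefolded in 10 mM lithium cacodylate pH 7.4, 10 mM KCl, 90 mM LiCl (95 °C 10 min, then ≥1 h cold). Ligand added and sample heated from 10 to 95 °C; donor emission at 516 nm (excitation 492 nm) normalized. Tm taken at 0.5 normalized emission; ΔTm is Tm with ligand minus Tm without ligand. Duplicate wells.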

[14] = tested on: Quadruplex DNA; experiment: Stabilization of fluorescently labelled G4-quadruplex 25Ceb DNA (unknown origin) assessed as increase in thermal stability of DNA structure at 2 uM by FRET melting assay; assay type: nucleic-acid assay; how it was run: as §4
[15] = tested on: Quadruplex DNA; experiment: Stabilization of fluorescently labelled G4-quadruplex Bcl2 DNA (unknown origin) assessed as increase in thermal stability of DNA structure at 2 uM by FRET melting assay; assay type: nucleic-acid assay; how it was run: as §4
[16] = tested on: Quadruplex DNA; experiment: Stabilization of fluorescently labelled G4-quadruplex 21G DNA (unknown origin) assessed as increase in thermal stability of DNA structure at 2 uM by FRET melting assay; assay type: nucleic-acid assay; how it was run: as §4
[17] = tested on: Quadruplex DNA; experiment: Stabilization of fluorescently labelled G4-quadruplex Bom17 DNA (unknown origin) assessed as increase in thermal stability of DNA structure at 2 uM by FRET melting assay; assay type: nucleic-acid assay; how it was run: as §4
[18] = tested on: Quadruplex DNA; experiment: Stabilization of fluorescently labelled G4-quadruplex Tba DNA (unknown origin) assessed as increase in thermal stability of DNA structure at 2 uM by FRET melting assay; assay type: nucleic-acid assay; how it was run: as §4
[19] = tested on: Quadruplex DNA; experiment: Stabilization of fluorescently labelled c-Myc G4-quadruplex Pu22 DNA (unknown origin) assessed as increase in thermal stability of DNA structure at 2 uM in presence of double stranded competitor DNA ds26 by FRET melting assay; assay type: nucleic-acid assay
How it was run: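 Competition melting: 0.2 μM labelled Pu22 in 10 mM lithium cacodylate pH 7.4, 2 mM KCl, 98 mM LiCl, with ligand plus 0–100 equivalents of ds26 duplex competitor. Heated 10–95 °C; FAM emission normalized. Tm taken at 0.5 normalized emission; ΔTm is Tm with ligand minus Tm without ligand. SD of at least six independent experiments.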

[20] = tested on: dsDNA; experiment: Binding affinity to 5'-Cy5-labelled double stranded DNA ds26 (unknown origin) by microscale thermophoresis analysis; assay type: nucleic-acid assay
How it was run: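 Cy5-labelled DNA held at 25 nM, folded in 10 mM phosphate, 100 mM KCl, pH 7.4 (95 °C 5 min, cooled to room temperature). Ligand in 16 1:3 dilutions in 10 mM phosphate pH 7.4, 100 mM KCl, 0.05% Tween20. Capillary fluorescence read at 20% LED power; change in fluorescence versus ligand concentration fitted by nonlinear equation for binding constant.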

[21] = tested on: Quadruplex DNA; experiment: Stabilization of G4-quadruplex DNA in human HeLa cells assessed as increase in BG4-positive cell nuclei at 1 to 2 uM incubated for 24 hrs by immunofluorescence microscopy; assay type: functional, cell-based; conditions: dose 1-2 µM
How it was run: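 HeLa cells (60,000 on coverslips) treated 24 h. Cells fixed in 2% paraformaldehyde, permeabilized in 0.1% Triton X-100, blocked in 2% milk. Stained with BG4–FLAG (1/3000), rabbit anti-FLAG, then Alexa594 anti-rabbit, each 1 h at 37 °C; nuclei stained with DAPI. BG4 foci per nucleus counted, 90–166 cells per condition. Welch-corrected t tests on ln-transformed data; mean ± 2SD shown.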

Compound | solubility [1] [µM] | Activity [3] | Activity [4] | Activity [6] | Activity [7] | other results
Cc1cc(NCCCN(C)C)nc(Nc2nc(C)c3cc(Cl)ccc3n2)n1 | 858 (≈ 331 µg/mL) | inactive | Active | – | – | Activity [5]: Active
Cc1cc(C)c2nc(Nc3nc(C)cc(NCCCN(C)C)n3)nc(C)c2c1 | 858 (≈ 326 µg/mL) | – | Active | – | – | -TdeltaS [8]: 1.85 kcal/mol; inhibition [9]: 50%; inhibition [10]: 100%; Activity [11]: Active; Activity [12]: Active; Activity [13]: Active; Activity [14]: Active; Activity [15]: Active; Activity [16]: Active; Activity [17]: Active; Activity [18]: inactive; Activity [19]: Active; Activity [20]: inactive; Activity [21]: Active
Cc1cc(NCCCN(C)C)nc(Nc2nc3cc(Cl)c(Cl)cc3nc2C)n1 | – | inactive | Active | Active | Active | –
Cc1cc(C)nc(Nc2nc(C)c3ccccc3n2)n1 | 134 (≈ 35.6 µg/mL) | inactive | – | – | – | –

Further lines, with some results ahead:

solubility [1] [µM] | Activity [3] | Activity [4] | Activity [6] | Activity [7] | Compound | other results
858 (≈ 290 µg/mL) | inactive | Active | – | – | Cc1cc(NCCCN(C)C)nc(Nc2ncc3ccccc3n2)n1 | Activity [2]: 65%
– | inactive | Active | inactive | Active | Cc1cc(NCCCN(C)C)nc(Nc2cnc3ccccc3n2)n1 | –
– | inactive | Active | Active | Active | Cc1cc(NCCCN(C)C)nc(Nc2nc3ccccc3nc2C)n1 | –

Source: ChEMBL document CHEMBL5385911, “Exploring the Dispersion and Electrostatic Components in Arene-Arene Interactions between Ligands and G4 DNA to Develop G4-Ligands” (J Med Chem, 2024)
